From ChEMBL document CHEMBL1926652, “Effect of 2',6'-dimethyl-L-tyrosine (Dmt) on pharmacological activity of cyclic endomorphin-2 and morphiceptin analogs” (Bioorg Med Chem, 2011)
pIC50: −log10 of the molar value. The source made the active and inactive calls. Where a SMILES comes first, the peptide text is derived from it. Bridges are numbered along the chain shown (N, C = ends). [ ]: non-standard residue; d: D form. Dmt = Cc1cc(O)cc(C)c1C[C@H](N)C(=O)O

Key:
Mus musculus [1] = assay: Antinociceptive activity in icv dosed in Swiss albino mouse assessed as jumping latency by hot plate method; type: functional
Summary of the method: (§1)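 Male Swiss albino mice (20–26 g), 10 per group. Peptides dissolved in DMSO, diluted in saline, given i.c.v. with a Hamilton syringe and 0.5 mm needle, 5 min before testing in dose–response runs. Mouse confined by a plastic cylinder on a 55 °C hot plate. Latencies to paw licking, rearing and jumping recorded, 240 s cut-off. %MPE = (t1−t0)/(t2−t0)×100. ED50 derived from dose–response.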

Mus musculus [2] = assay: Antinociceptive activity in icv dosed in Swiss albino mouse assessed as rearing latency by hot plate method; type: functional, organism-based; summary of the method: as §1
[3] = Half life in Wistar rat brain at 0.5 mM by RP-HPLC analysis; type: ADME, tissue-based
Summary of the method: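 Pooled rat brains homogenized in 20 volumes of 50 mM Tris-HCl, pH 7.4. Homogenate at 10 mg protein/ml incubated with an equal volume of 0.5 mM peptide at 37 °C for 0–60 min. Reaction stopped on ice with 1 M HCl, then centrifuged at 20,000g. Three experiments in duplicate.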

Rattus norvegicus = species: Rattus norvegicus; assay: Selectivity ratio of IC50 for delta opioid receptor in Wistar rat brain membrane to IC50 for mu opioid receptor in Wistar rat brain membrane; type: cell membranes
Summary of the method: (§2)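 Crude membranes from Wistar rat brain incubated with [3H]DAMGO for mu or [3H][Ile5,6]deltorphin-2 for delta. Non-specific binding defined with naloxone. Reaction ended by rapid filtration on GF/B strips soaked in 0.5% […], then two ice-cold Tris-HCl washes. Bound radioactivity counted by liquid scintillation after overnight extraction. IC50 from three independent experiments in duplicate; ratio is delta IC50/mu IC50.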

Mus musculus [4] = assay: Antinociceptive activity in icv dosed in Swiss albino mouse assessed as paw licking latency by hot plate method; type: functional, organism-based; summary of the method: as §1
[5] = target: Delta-type opioid receptor (Rattus norvegicus, UniProt P33533); assay: Displacement of [3H][Ile5,6]deltorphin 2 from delta opioid receptor in Wistar rat brain membrane by liquid scintillation counting; type: cell membranes; summary of the method: as §2
Chain of Delta-type opioid receptor (P33533 whole entry): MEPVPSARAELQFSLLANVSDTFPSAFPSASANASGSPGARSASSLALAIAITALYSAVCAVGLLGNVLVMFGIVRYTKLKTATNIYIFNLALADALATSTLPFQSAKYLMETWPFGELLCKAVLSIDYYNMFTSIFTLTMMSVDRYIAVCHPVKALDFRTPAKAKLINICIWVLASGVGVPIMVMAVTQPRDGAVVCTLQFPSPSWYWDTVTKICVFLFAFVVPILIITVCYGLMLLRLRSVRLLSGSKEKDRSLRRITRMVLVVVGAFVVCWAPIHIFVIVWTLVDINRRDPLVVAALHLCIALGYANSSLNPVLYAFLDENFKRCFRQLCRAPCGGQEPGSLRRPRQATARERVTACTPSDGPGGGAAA

Mu-type opioid receptor = Mu-type opioid receptor (Rattus norvegicus, UniProt P33535); assay: Displacement of [3H]DAMGO from Wistar rat mu opioid receptor by liquid scintillation counting; summary of the method: as §2
Chain of Mu-type opioid receptor (P33535 whole entry): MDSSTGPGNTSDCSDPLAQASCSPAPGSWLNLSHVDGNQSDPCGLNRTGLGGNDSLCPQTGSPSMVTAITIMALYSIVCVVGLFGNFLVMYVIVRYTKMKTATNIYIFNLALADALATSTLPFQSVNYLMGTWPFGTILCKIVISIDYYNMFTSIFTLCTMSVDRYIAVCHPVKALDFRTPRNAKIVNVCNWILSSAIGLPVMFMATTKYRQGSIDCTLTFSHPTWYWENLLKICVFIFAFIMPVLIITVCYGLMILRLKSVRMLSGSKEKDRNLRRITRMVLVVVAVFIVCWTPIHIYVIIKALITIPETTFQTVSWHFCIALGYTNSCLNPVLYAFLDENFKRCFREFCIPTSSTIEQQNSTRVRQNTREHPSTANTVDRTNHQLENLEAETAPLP

Mus musculus [6] = assay: Antinociceptive activity in Swiss albino mouse assessed as jumping latency at 10 ng, icv up to 30 mins by hot plate method; type: functional, organism-based; summary of the method: as §1
Brain = assay: Drug uptake in Swiss albino mouse brain 0.01 to 1 mg/kg, iv; type: ADME, organism-based; set-up: dose 0.01-1 mg/kg, route intravenous; details: in vivo
Summary of the method: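 Blood–brain barrier passage judged in vivo. Peptides at 0.01 and 1 mg/kg were injected intravenously into male Swiss albino mice 30 min before a 55 °C hot plate test. Paw licking, rearing and jumping latencies recorded with a 240 s cut-off and expressed as %MPE.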

Mus musculus [7] = species: Mus musculus; assay: Antinociceptive activity in Swiss albino mouse assessed as jumping latency at 3 ng by hot plate method in presence of beta funaltrexamine; type: functional, organism-based
Summary of the method: (§3)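 Hot plate test at 55 °C in male Swiss albino mice, 10 per group, with jumping latency read and a 240 s cut-off. Antagonists were given i.c.v.: beta-funaltrexamine, naltrindole at 1 µg/animal, nor-binaltorphimine at 5 µg/animal. Agonist peptides were given i.c.v. at 3 ng/animal. Inhibition of jumping expressed as %MPE.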

Mus musculus [8] = species: Mus musculus; assay: Antinociceptive activity in Swiss albino mouse assessed as jumping latency at 3 ng by hot plate method in presence of norbinaltorphimine; type: functional, organism-based; summary of the method: as §3
Mus musculus [9] = species: Mus musculus; assay: Antinociceptive activity in Swiss albino mouse assessed as jumping latency at 3 ng by hot plate method in presence of naltrindole; type: functional, organism-based; summary of the method: as §3
Mus musculus [10] = assay: Antinociceptive activity in Swiss albino mouse assessed as jumping latency at 10 ug, icv after 5 to 10 mins by hot plate method; type: functional, organism-based; summary of the method: as §1
Mus musculus [11] = assay: Antinociceptive activity in Swiss albino mouse assessed as jumping latency at 10 ug, icv up to 90 mins by hot plate method; type: functional, organism-based; summary of the method: as §1
Mus musculus [12] = assay: Antinociceptive activity in Swiss albino mouse assessed as jumping latency at 3 ug, icv after 5 to 10 mins by hot plate method; type: functional, organism-based; summary of the method: as §1
Mus musculus [13] = assay: Antinociceptive activity in icv dosed Swiss albino mouse assessed as jumping latency at 3 ug, icv up to 90 mins by hot plate method; type: functional, organism-based; summary of the method: as §1

With `NC(=O)[C@@H]1CC(=O)NCCCC[C@@H](NC(=O)[C@@H](N)Cc2ccc(O)cc2)C(=O)N[C@@H](Cc2ccccc2)C(=O)N2CCC[C@@H]2C(=O)N1` the Activity (Mus musculus [1]) was “Dose-dependent effect”, the ED50 (Mus musculus [1]) was 0.02 µg and the Activity (Mus musculus [2]) was “Dose-dependent effect”. The half-life at 500 µM [3] was 117 min, the Ratio IC50 (Rattus norvegicus) was > 11.2 and the Activity (Mus musculus [4]) was “Dose-dependent effect”. The pIC50 [5] was < 6.00 and the pIC50 (Mu-type opioid receptor) was 7.05.

For `Cc1cc(O)cc(C)c1C[C@H](N)C(=O)N[C@@H]1CCCCNC(=O)C[C@@H](C(N)=O)NC(=O)[C@H]2CCCN2C(=O)[C@H](Cc2ccccc2)NC1=O`, the Activity (Mus musculus [6]) was “Active”, the Activity (Mus musculus [1]) was “Dose-dependent effect” and the ED50 (Mus musculus [1]) was <0.01 µg. For the same molecule, the Activity (Mus musculus [2]) was “Dose-dependent effect”, the Drug uptake (Brain) was “Not Active” and the half-life at 500 µM [3] was > 1000 min. The Ratio IC50 (Rattus norvegicus) was 23.5, the Activity (Mus musculus [7]) was “inactive” and the Activity (Mus musculus [8]) was “Active”. The Activity (Mus musculus [4]) was “Dose-dependent effect”, the pIC50 [5] was 6.88 and the Activity (Mus musculus [9]) was “Active”. The pIC50 (Mu-type opioid receptor) was 8.25.

For `NC(=O)[C@@H]1CCCN1C(=O)[C@H](Cc1ccccc1)NC(=O)[C@@H]1CCCN1C(=O)[C@@H](N)Cc1ccc(O)cc1` [MORPHICEPTIN] (H-YPFP-NH2), the Activity (Mus musculus [10]) was “Active”, the Activity (Mus musculus [1]) was “Dose-dependent effect” and the ED50 (Mus musculus [1]) was 5.11 µg. The Activity (Mus musculus [2]) was “Dose-dependent effect”, the half-life at 500 µM [3] was 16.7 min and the Ratio IC50 (Rattus norvegicus) was > 17.7. For the same molecule, the Activity (Mus musculus [11]) was “Active”, the Activity (Mus musculus [4]) was “Dose-dependent effect” and the pIC50 [5] was < 6.00. For the same molecule, the pIC50 (Mu-type opioid receptor) was 7.25.

In the case of `Cc1cc(O)cc(C)c1C[C@H](N)C(=O)N[C@@H]1CCCCNC(=O)C[C@@H](C(N)=O)NC(=O)[C@H](Cc2ccccc2)NC(=O)[C@H](Cc2ccccc2)NC1=O` (H-[Dmt][dK]FFD-NH2; lactam 2-5), the Activity (Mus musculus [1]) was “Dose-dependent effect”, the ED50 (Mus musculus [1]) was 0.02 µg and the Activity (Mus musculus [2]) was “Dose-dependent effect”. For the same molecule, the half-life at 500 µM [3] was > 1000 min, the Ratio IC50 (Rattus norvegicus) was > 1000 and the Activity (Mus musculus [4]) was “Dose-dependent effect”. The pIC50 [5] was 6.40 and the pIC50 (Mu-type opioid receptor) was 9.59.

In the case of `NC(=O)[C@H](Cc1ccccc1)NC(=O)[C@H](Cc1ccccc1)NC(=O)[C@@H]1CCCN1C(=O)[C@@H](N)Cc1ccc(O)cc1` [ENDOMORPHIN 2], the Activity (Mus musculus [1]) was “Dose-dependent effect”, the ED50 (Mus musculus [1]) was 5.48 µg and the Activity (Mus musculus [2]) was “Dose-dependent effect”. For the same molecule, the half-life at 500 µM [3] was 14.3 min, the Activity (Mus musculus [12]) was “Active” and the Activity (Mus musculus [4]) was “Dose-dependent effect”. The Activity (Mus musculus [13]) was “Active”.

Molecule `CC(C)[C@H](NC(=O)[C@H](CCC(=O)O)NC(=O)[C@H](Cc1ccccc1)NC(=O)[C@H](C)NC(=O)[C@@H](N)Cc1ccc(O)cc1)C(=O)N[C@H](C(=O)NCC(=O)O)C(C)C` [DELTORPHINE II] has a pIC50 [5] of 10.10.

For `NC(=O)[C@@H]1CCCCNC(=O)C[C@@H](NC(=O)[C@@H](N)Cc2ccc(O)cc2)C(=O)N[C@@H](Cc2ccccc2)C(=O)N2CCC[C@@H]2C(=O)N1`, the Activity (Mus musculus [1]) was “Dose-dependent effect”, the ED50 (Mus musculus [1]) was 0.07 µg and the Activity (Mus musculus [2]) was “Dose-dependent effect”. For the same molecule, the half-life at 500 µM [3] was 63.3 min, the Ratio IC50 (Rattus norvegicus) was > 65.3 and the Activity (Mus musculus [4]) was “Dose-dependent effect”. For the same molecule, the pIC50 [5] was < 6.00 and the pIC50 (Mu-type opioid receptor) was 7.82.

With `Cc1cc(O)cc(C)c1C[C@H](N)C(=O)N[C@@H]1CC(=O)NCCCC[C@@H](C(N)=O)NC(=O)[C@H]2CCCN2C(=O)[C@H](Cc2ccccc2)NC1=O` the Activity (Mus musculus [6]) was “Active”, the Activity (Mus musculus [1]) was “Dose-dependent effect” and the ED50 (Mus musculus [1]) was <0.01 µg. For the same molecule, the Activity (Mus musculus [2]) was “Dose-dependent effect”, the Drug uptake (Brain) was “Not Active” and the half-life at 500 µM [3] was 627 min. The Ratio IC50 (Rattus norvegicus) was 13.2, the Activity (Mus musculus [7]) was “inactive” and the Activity (Mus musculus [8]) was “Active”. For the same molecule, the Activity (Mus musculus [4]) was “Dose-dependent effect”, the pIC50 [5] was 7.23 and the Activity (Mus musculus [9]) was “Active”. The pIC50 (Mu-type opioid receptor) was 8.36.

In the case of `NC(=O)[C@@H]1CC(=O)NCCCC[C@@H](NC(=O)[C@@H](N)Cc2ccc(O)cc2)C(=O)N[C@@H](Cc2ccccc2)C(=O)N[C@@H](Cc2ccccc2)C(=O)N1` (H-Y[dK]FFD-NH2; lactam 2-5), the Activity (Mus musculus [1]) was “Dose-dependent effect”, the ED50 (Mus musculus [1]) was 0.05 µg and the Activity (Mus musculus [2]) was “Dose-dependent effect”. For the same molecule, the half-life at 500 µM [3] was 363 min, the Ratio IC50 (Rattus norvegicus) was 498 and the Activity (Mus musculus [4]) was “Dose-dependent effect”. The pIC50 [5] was 6.55 and the pIC50 (Mu-type opioid receptor) was 9.25.
